Assay [1] has as its target T1, M-phase inducer phosphatase 1 (Homo sapiens) (UniProt P30304).
T1 sequence (whole entry): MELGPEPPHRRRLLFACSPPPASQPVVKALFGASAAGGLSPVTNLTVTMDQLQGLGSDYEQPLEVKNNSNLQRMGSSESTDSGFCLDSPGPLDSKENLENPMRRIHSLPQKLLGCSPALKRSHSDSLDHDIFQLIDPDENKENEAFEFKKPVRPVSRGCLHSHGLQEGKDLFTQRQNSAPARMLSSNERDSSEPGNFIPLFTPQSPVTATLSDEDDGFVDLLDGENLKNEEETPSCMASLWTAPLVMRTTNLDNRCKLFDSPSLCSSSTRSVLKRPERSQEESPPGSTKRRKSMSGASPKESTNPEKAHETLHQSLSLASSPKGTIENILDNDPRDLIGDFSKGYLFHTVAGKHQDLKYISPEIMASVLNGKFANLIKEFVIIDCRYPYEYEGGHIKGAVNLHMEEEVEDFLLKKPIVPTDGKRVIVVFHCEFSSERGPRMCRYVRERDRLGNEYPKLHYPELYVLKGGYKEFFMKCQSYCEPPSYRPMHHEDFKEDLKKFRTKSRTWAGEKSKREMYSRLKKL
In words: Inhibition of human recombinant GST-tagged CDC25A expressed in bacterial expression system at 100 uM after 2 hrs. The method, boiled down:
(§1)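 GST-Cdc25A (full length), made in bacteria by IPTG induction and purified on GSH-agarose. Enzyme at 1 µg/well. Compounds tested at 100 µM final (reference at 10 µM). Reported as % inhibition, mean ± SD of three independent experiments.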

Assay [2] concerns the target T2, M-phase inducer phosphatase 3 (Homo sapiens, UniProt P30307).
T2 sequence (P30307 whole entry): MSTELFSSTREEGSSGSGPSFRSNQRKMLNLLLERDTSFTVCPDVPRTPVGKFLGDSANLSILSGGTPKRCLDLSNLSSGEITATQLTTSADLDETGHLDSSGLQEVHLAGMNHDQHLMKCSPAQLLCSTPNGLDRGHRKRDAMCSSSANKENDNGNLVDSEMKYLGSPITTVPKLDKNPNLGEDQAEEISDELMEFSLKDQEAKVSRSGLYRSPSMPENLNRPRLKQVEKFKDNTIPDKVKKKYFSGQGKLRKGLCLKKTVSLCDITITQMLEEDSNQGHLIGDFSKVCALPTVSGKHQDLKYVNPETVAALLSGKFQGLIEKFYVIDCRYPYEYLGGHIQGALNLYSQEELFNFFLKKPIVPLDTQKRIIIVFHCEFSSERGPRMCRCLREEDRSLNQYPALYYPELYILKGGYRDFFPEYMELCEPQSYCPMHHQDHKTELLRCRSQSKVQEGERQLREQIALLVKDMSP
In words: Inhibition of human recombinant GST-tagged CDC25C expressed in bacterial expression system after 2 hrs. The method, boiled down:
(§2)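 Full-length GST-Cdc25C, bacterial IPTG expression, GSH-agarose purification. 1 µg enzyme per well. Single-point tests at 100 µM final (reference 10 µM) and IC50 values. Each concentration in three separate microplates, three wells each. IC50 by generalized Poisson regression.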

In assay [3] the target is T3, M-phase inducer phosphatase 2 (Homo sapiens) (UniProt P30305).
T3 sequence (whole entry): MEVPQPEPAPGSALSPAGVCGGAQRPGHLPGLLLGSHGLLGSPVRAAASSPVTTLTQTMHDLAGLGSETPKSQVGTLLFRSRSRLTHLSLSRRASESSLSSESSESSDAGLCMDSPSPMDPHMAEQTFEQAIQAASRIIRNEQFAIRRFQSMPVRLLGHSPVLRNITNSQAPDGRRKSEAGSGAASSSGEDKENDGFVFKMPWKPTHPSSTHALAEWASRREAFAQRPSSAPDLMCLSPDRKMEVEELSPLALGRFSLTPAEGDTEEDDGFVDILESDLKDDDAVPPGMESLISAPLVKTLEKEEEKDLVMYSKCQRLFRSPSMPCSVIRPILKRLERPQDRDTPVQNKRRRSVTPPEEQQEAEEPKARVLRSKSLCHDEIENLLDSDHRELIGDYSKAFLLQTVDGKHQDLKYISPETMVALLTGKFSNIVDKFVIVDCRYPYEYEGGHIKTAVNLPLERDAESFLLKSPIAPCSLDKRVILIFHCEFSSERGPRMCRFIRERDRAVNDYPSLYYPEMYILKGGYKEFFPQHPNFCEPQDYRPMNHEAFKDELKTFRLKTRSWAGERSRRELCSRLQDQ
In words: Inhibition of human recombinant GST-tagged CDC25B expressed in bacterial expression system at 100 uM after 2 hrs. In a few lines: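 Truncated GST-Cdc25B (active site only) expressed in bacteria by IPTG induction, purified on GSH-agarose. Tested at 100 µM final, reference at 10 µM. Percent inhibition, mean of three independent experiments with SD.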

Assay [4] has as its target T4, M-phase inducer phosphatase 3 (Homo sapiens) (UniProt P30307).
T4 sequence (whole entry): T2 sequence (P30307 whole entry)
In words: Inhibition of human recombinant GST-tagged CDC25C expressed in bacterial expression system at 100 uM after 2 hrs. In a few lines: as §2

The target in assay [5] is T5, M-phase inducer phosphatase 1 (Homo sapiens, UniProt P30304).
T5 sequence (P30304 whole entry): T1 sequence (whole entry)
Description: Inhibition of human recombinant GST-tagged CDC25A expressed in bacterial expression system after 2 hrs. In a few lines:
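Each concentration tested in three independent microplates, three wells per plate. Median inhibitory concentration derived by generalized Poisson regression.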

Assay [6] deals with T1, M-phase inducer phosphatase 1 (Homo sapiens). In words: Inhibition of human recombinant GST-tagged CDC25A expressed in bacterial expression system. As to conditions: TDE = time-dependent effect. The method, boiled down: as §1
Assay [7] shares this target. In words: Irreversible inhibition of human recombinant GST-tagged CDC25A expressed in bacterial expression system at 100 uM pretreated for up to 90 mins measured after 100 fold dilution. In a few lines: (§3)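 Reversibility test. GST-Cdc25A was pre-incubated with compound at 100 µM (reference at 10 µM, DMSO control) for 0–90 min. The mixture was then diluted 100-fold to 1 µM (reference 0.1 µM). Activity was measured by adding OMFP to wells holding 900 ng enzyme. Representative of three independent experiments (M ± SD).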

Assay [8] shares this target. Description: Inhibition of human recombinant GST-tagged CDC25A expressed in bacterial expression system assessed as residual activity at 100 uM pretreated for 90 mins. The method, boiled down:
as §3

inhibition, IC50 and Activity data for 16 compounds are collected here from ChEMBL document CHEMBL1255540, “Synthesis and biological evaluation of novel coumarin-based inhibitors of Cdc25 phosphatases” (Bioorg Med Chem Lett, 2010).

The inhibition is the share of the control response that was lost under treatment. As usually defined, the IC50 is the concentration needed to halve the response being measured.

Activity calls are given as the source filed them. The rule behind the calls is not given here.

On to `O=C(/C=C/c1cc(=O)oc2cc(O)ccc12)c1ccc(O)cc1`, for which the inhibition in assay [1] was determined as 55%; in assay [3] it was 9.2%; in assay [4], 23.9%. Besides, the values for the IC50 in assay [2] and in assay [5] were > 150 µM and 96 µM, respectively.
`COc1ccc(C(=O)CSCc2cc(=O)oc3cc(OC)ccc23)cc1`: the inhibition in assay [1] was determined as 26.7%; in assay [4], 27.9%.
In the same order, the values of `COc1ccc2c(CSCC(=O)c3ccc(OC)c(OC)c3)cc(=O)oc2c1` are 39.8% and 26.2%.
Take `COc1ccc(-c2c(C)c3ccc(OC)cc3oc2=O)cc1`: the inhibition in assay [1] was determined as 20.5%; in assay [4] it was 17.9%.
In the same order, the values of `COc1ccc(/C=C/c2c(C)c3ccc(OC)cc3oc2=O)cc1` are 45.3% and 48.4%.
On to `O=C(/C=C/c1cc(=O)oc2cc(O)ccc12)c1ccccc1`, for which the figures for the inhibition in assay [1], in assay [3] and in assay [4] were 94.3%, 23.2% and 94.2%, respectively. In addition, the IC50 in assay [2] was determined as 26 µM; in assay [5], 28 µM.
Taken in the same sequence, the figures for `COc1ccc2c(/C=C/C(=O)c3ccc(OC)c(OC)c3)cc(=O)oc2c1` were 61.5%, 6.5%, 69%, 67 µM and 78 µM.
In the case of `COc1ccc2c(C(=O)/C=C/c3ccc(OC)c(OC)c3)cc(=O)oc2c1`, the values for the inhibition in assay [1] and in assay [3] were 7.4% and 9.1%, respectively.
On to `COc1ccc2c(/C=C/C(=O)c3ccccc3)cc(=O)oc2c1`, for which the inhibition entry in assay [6] is “tde”; in assay [1] it was 94.2%; in assay [3], 35%; in assay [4], 79.3%. In addition, in assay [7], the result was Active. Moreover, the IC50 stood at 49 µM in assay [2] and 27 µM in assay [5]. For the same compound, the Activity in assay [8] worked out at 35%.
Turning to `Cc1c(-c2ccc(O)cc2)c(=O)oc2cc(O)ccc12`, in assay [1], the inhibition was found to be 22%.
For `COc1ccc(/C=C/C(=O)c2cc(=O)oc3cc(OC)ccc23)cc1`, in assay [4], the inhibition is 4.8%.
Regarding `Cc1c(/C=C/c2ccc(O)cc2)c(=O)oc2cc(O)ccc12`, the inhibition in assay [1] stood at 27.5%; in assay [3], 8.5%; in assay [4] it was 15.6%.
Regarding `COc1ccc2c(C(=O)/C=C/c3ccccc3)cc(=O)oc2c1`, the inhibition in assay [1] stood at 45%; in assay [4], 31.3%.
Regarding `O=C(/C=C/c1cc(=O)oc2cc(O)ccc12)c1ccc(O)c(O)c1`, the inhibition came to 68.7% in assay [1] and 43.7% in assay [4]. Moreover, the IC50 came to 72 µM in assay [2] and 62 µM in assay [5].
Regarding `COc1ccc2c(CSCC(=O)c3ccccc3)cc(=O)oc2c1`, the inhibition in assay [3] stood at 16.1%; in assay [4], 21.2%.
On to `COc1ccc(C(=O)/C=C/c2cc(=O)oc3cc(OC)ccc23)cc1`, for which the inhibition in assay [1] turned out to be 66.4%; in assay [3], 21.3%; in assay [4], 64.8%. Besides, the results for the IC50 in assay [2] and in assay [5] were 47 µM and 70 µM, respectively.
